CHOP inhibitor: inhibitors of CHOP promoter induction, primary screen, cell-based, unfolded protein response, luciferase reporter; hit rate 3.8% among 220,000; inhibition, % at 10 µM; CHO-K1 CHOP-promoter luciferase, tunicamycin-induced, 15-18 h;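 active = compounds that reduced the stress-induced luciferase reporter signal by more than about 70% of percent inhibition, limit read from the data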;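 note: 0% = tunicamycin plus vehicle and 100% = wells without tunicamycin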
XBP1 UPR activ: activators of adaptive XBP1 UPR arm, primary screen, cell-based, CHO-XBP1 luciferase reporter, luminescence, uHTS; IRE1-XBP1 UPR activation; percent of tunicamycin response, DMSO as zero; AID 463104, 2010; activation, % at 20 µM; hit rate 0.33% among 330,000;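 active = versus positive control, 20 µM dose yields 30% or more activation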;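 note: 100% = tunicamycin at 10 µg/mL and 0% = DMSO only wells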
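Material: CHO cell line with stable XBP1 luciferase reporter; schedule: 16-18 h cell attachment at 37 °C, then 6 h compound exposure; signal: glow luminescence from Steady-Glo reagent; medium: serum-containing F12 medium, 10% FBS; benchmarks: tunicamycin 10 µg/mL and vehicle-only wells; read-out: percent activation relative to tunicamycin reference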
TLR4-MyD88 BLA: inhibitors of TLR4-MyD88 association in cells, primary screen, cell-based, HeLa CL3-4, BLA complementation, FRET ratio. Toll-like receptor 4 (Homo sapiens) + Myeloid differentiation primary response protein …. AID 861, 2007. HeLa CL3-4 TLR4/MyD88 BLA complementation. inhibition, % at 8.4 µM. hit rate 0.18% among 200,000; in the data active = inhibition above about 25%;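 note: 0% = vehicle and 100% = reference inhibitor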
UPR CHOP act: activators of apoptotic CHOP UPR arm, primary screen, cell-based, CHO-CHOP luciferase reporter, luminescence, uHTS; UPR activation; percent of tunicamycin response over DMSO baseline; hit rate 0.34% among 330,000; AID 449763, 2010; activation, % at 10 µM;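 active = at 10 µM dose, activation of 40% or more, normalized to positive control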;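 note: 100% = tunicamycin at 10 µg/mL and 0% = DMSO alone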
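System: CHO-CHOP luciferase reporter cell line; amount: 500 cells/well; buffer or medium: F12 medium containing 10% fetal bovine serum; incubation: 6 h compound exposure at 37 °C after overnight seeding; measured by: luciferase luminescence after 10 min with Steady-Glo reagent; evaluation: % reporter activation, DMSO baseline versus tunicamycin full activation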
TLR9-MyD88 inh: inhibitors of TLR9-MyD88 association in cells, primary screen, cell-based, CHO, BLA complementation, fluorescence. hit rate 0.21% among 340,000. CCF4 FRET ratio. Toll-like receptor 9 (Homo sapiens) + Myeloid differentiation primary response protein …. AID 504734, 2011. inhibition, % at 4.98 µM;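 active = inhibition above the mean over all tested compounds plus 3 SD, cut at about 21% in these data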;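 note: 0% = DMSO only wells and 100% = clavulanate BLA inhibitor control wells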
NOD2-RIPK2 inh: NOD2-RIPK2 binding disruptors in cells, primary screen, fluorescence, CHO cells, BLA complementation. Receptor-interacting serine/threonine-protein kinase 2 (Homo sapiens), O43353. CCF4 ratio. inhibition, % at 4.98 µM. hit rate 0.38% among 360,000; in the data active = inhibition above about 21%;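 note: 0% = vehicle only and 100% = reference blocker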
Target sequence (O43353 whole entry, looked up): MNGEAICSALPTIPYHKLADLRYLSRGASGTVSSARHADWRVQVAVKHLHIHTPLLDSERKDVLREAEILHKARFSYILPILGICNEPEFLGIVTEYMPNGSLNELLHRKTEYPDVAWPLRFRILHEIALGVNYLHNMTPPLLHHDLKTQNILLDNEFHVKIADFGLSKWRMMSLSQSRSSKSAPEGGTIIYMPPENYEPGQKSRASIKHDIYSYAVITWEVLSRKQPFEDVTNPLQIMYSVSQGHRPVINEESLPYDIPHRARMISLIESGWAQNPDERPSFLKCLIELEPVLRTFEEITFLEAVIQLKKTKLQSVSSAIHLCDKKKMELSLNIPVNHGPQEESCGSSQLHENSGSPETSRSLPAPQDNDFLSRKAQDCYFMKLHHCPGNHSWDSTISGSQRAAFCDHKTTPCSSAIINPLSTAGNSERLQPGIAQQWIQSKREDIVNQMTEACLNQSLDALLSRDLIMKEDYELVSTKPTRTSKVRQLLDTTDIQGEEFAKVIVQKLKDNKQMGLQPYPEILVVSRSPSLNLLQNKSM
An asterisk follows results filed as active; . = not tested or not shown. Many of the other results were omitted from the sample, so hits are more common in it than they were.

SMILES	CHOP inhibitor	XBP1 UPR activ	TLR4-MyD88 BLA	UPR CHOP act	TLR9-MyD88 inh	NOD2-RIPK2 inh
Cc1ccc(SCC2(O)CCN(C(=O)c3ccc(Cl)cc3)CC2)cc1	82.2*	-2.9	1.4	-1.3	12.5	0.8
CCC1C/C(=C\c2cccnc2)C(=O)/C(=C/c2cccnc2)C1 (stereo not drawn)	105.6*	.	-12.8	.	8.4	10.8
C[C@@H](c1ccccc1)N1C[C@H](COCc2ccccc2)Oc2cc(N3CCC[C@@H]3CO)ccc2S1(=O)=O	.	.	.	.	.	-1.2
CCCCCCn1cc(CN2CC(N3CCN(CCN(C)C)CC3)CS2(=O)=O)nn1 (stereo not drawn)	.	.	.	.	.	-7.1
O=C1[C@@H]2Cc3c([nH]c4ccccc34)[C@@H](c3ccccc3)N2C(=O)[C@@H]2Cc3c([nH]c4ccccc34)[C@@H](c3ccccc3)N12	106.1*	.	-2.5	.	.	.
CN(C)C(CNC(=O)c1ccc(S(=O)(=O)Nc2cccc(C(F)(F)F)c2)cc1)c1ccco1 (stereo not drawn)	.	0.5	.	1.9	-5.3	1.4
Cc1ccc(SCc2cc(=O)[nH]c(Nc3nc(C)c4ccc(C)cc4n3)n2)cc1	16.6	1.7	-0.5	1.3	5.7	0.5
O=C1c2[nH]nc(-c3ccccc3O)c2C(c2ccc(F)cc2)N1Cc1ccco1 (stereo not drawn)	81.6*	3.6	-5.1	1.2	3.9	-0.1
O=C(CS(=O)(=O)c1ccccc1)Nc1nccs1	.	-0.4	.	0.7	-5.2	-13.4
COc1ccc(-c2csc(NC(=O)c3ccccc3NS(=O)(=O)c3ccc(F)c(F)c3)n2)cc1	79.2*	2.6	3.0	6.5	3.7	6.7
CCNc1ccc(Br)cc(C(=O)/C=C/c2ccc(Cl)cc2Cl)c1=O	76.0*	0.4	1.1	10.0	10.8	7.2
O=C(CSc1nc2cc(Cl)ccc2s1)Nc1cccc(S(=O)(=O)N2CCOCC2)c1	6.0	-2.6	-9.0	1.8	-0.9	2.5
COc1ccc(/C=C/C(=O)c2cc3c(cc2N)OCO3)cc1	7.1	4.3	-15.4	3.7	-3.2	4.1
CCOC(=O)c1cc(OC(=O)c2ccccc2OC)n(-c2ccccc2)n1	80.5*	-1.2	10.4	2.8	11.1	5.1
CCN(CC)c1nc(C)c2c(c1C#N)CC(C)(C)OC2	74.1*	-4.6	-3.5	0.6	6.8	-1.5
Brc1ccc2[nH]c3c(N4CCc5ccccc5C4)ncnc3c2c1	64.4	1.7	13.1	6.7	.	.
C=Cc1ccc(Cn2c(=O)n(C)c(=O)c3sccc32)cc1	.	-5.1	.	0.1	-14.9	10.4
CC(C)(C)c1ccc(OCCCNCc2ccccc2)cc1	94.7*	-0.8	6.5	-0.7	1.5	4.5
CCOc1ccccc1NC(=O)c1cc(C(=O)c2cc(Br)ccc2O)coc1=N	72.1*	-3.1	6.7	0.4	0.5	3.5
O=C(CSc1nnc(-c2cc3ccccc3cc2O)n1Cc1ccco1)c1ccc(F)cc1	84.5*	1.1	3.8	1.3	-5.3	1.6
CC1C(=O)N(C)C(=O)c2nc[nH]c21 (stereo not drawn)	1.2	.	.	.	.	.
CC(C)(C)NS(=O)(=O)c1ccc(NC(=O)C(Sc2ccccc2)c2ccccc2)cc1 (stereo not drawn)	75.1*	2.3	6.7	0.4	2.5	-1.0
CCOP(=O)(OCC)c1nc(-c2cccc3ccccc23)oc1NCc1ccccc1	77.4*	0.7	1.3	-1.2	-3.4	-4.7
COC(=O)C[C@H]1c2cc(F)cc(F)c2S(=O)(=O)N1C1CCN(Cc2ccccc2)CC1	.	0.0	.	-0.4	5.4	9.2
CN(C)CCCN(C(=O)c1ccc(S(=O)(=O)N(C)C2CCCCC2)cc1)c1nc2ccc(F)cc2s1	.	2.2	.	1.5	-1.0	6.3
Cc1sc(N)c(C(=O)c2ccccc2)c1C	7.8	-3.0	6.4	0.8	.	-9.2
COc1ccc(/C=c2\sc3nc(-c4ccccc4)c(-c4ccccc4)n3c2=O)cc1OC	-18.1	-3.1	5.5	1.7	-2.8	-13.9
Cc1cccc(N2CCN(C(=O)Cn3nc(C)n4cccc4c3=O)CC2C)c1 (stereo not drawn)	.	0.3	.	-1.8	-5.7	6.4

Compound activity: PubChem BioAssay, several laboratories
